The record followed here is ChEMBL document CHEMBL1140194, “Convenient access to 1,3,4-trisubstituted pyrazoles carrying 5-nitrothiophene moiety via 1,3-dipolar cycloaddition of sydnones with acetylenic ketones and their antimicrobial evaluation” (2008).

Common to all, as to format: functional
One test has as its system Staphylococcus aureus. The test is described as follows: Antimicrobial activity against Staphylococcus aureus ATCC 25923 after 16 to 18 hrs by serial dilution method. Put shortly: (§1)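 Compounds were dissolved in dimethylformamide as stock. An 18-h broth culture was inoculated by loop into nutrient broth and grown 4 h at 37 °C. Stock was serially diluted by 0.5 mL transfers across tubes 1–10, with tube 11 as growth control. About 0.5 mL diluted culture was added per tube, then incubated at 37 °C for 16–18 h. Reference drugs: nitrofurazone for bacteria, fluconazole for Candida.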

The subject of another test is Escherichia coli. Description: Antimicrobial activity against sEscherichia coli ATCC 25922 after 16 to 18 hrs by serial dilution method. Put shortly:
as §1

The subject of a further test is Pseudomonas aeruginosa. Description: Antimicrobial activity against sPseudomonas aeruginosa ATCC 27853 after 16 to 18 hrs by serial dilution method. Put shortly:
as §1

For the next test, the system named is Bacillus subtilis. The test is described as follows: Antimicrobial activity against Bacillus subtilis after 16 to 18 hrs by serial dilution method. The method, boiled down: as §1
For the next test, the system named is Candida albicans. Description: Antimicrobial activity against Candida albicans NCIM 3100 after 16 to 18 hrs by serial dilution method. Put shortly:
as §1

Values after ≈ are worked out from the molar mass of the structure shown.

As to `COc1ccc(-n2cc(C(=O)c3ccc(C)cc3)c(-c3ccc([N+](=O)[O-])s3)n2)cc1`, the MIC against Staphylococcus aureus, in the test with Escherichia coli, against Pseudomonas aeruginosa, in the test on Bacillus subtilis and in the test with Candida albicans was 0.25 µg/mL (≈ 0.596 µM) throughout.
In the case of `Cc1ccc(C(=O)c2cn(-c3ccccc3)nc2-c2ccc([N+](=O)[O-])s2)cc1`, the minimum inhibitory concentration (MIC) with Staphylococcus aureus, against Escherichia coli, against Pseudomonas aeruginosa, against Bacillus subtilis and in the test with Candida albicans was 0.25 µg/mL (≈ 0.642 µM) throughout.
As to `Cc1ccc(-n2cc(C(=O)c3ccccc3)c(-c3ccc([N+](=O)[O-])s3)n2)cc1`, the MIC in the test with Staphylococcus aureus, in the test with Escherichia coli, in the test on Pseudomonas aeruginosa, in the test with Bacillus subtilis and against Candida albicans was 0.25 µg/mL (≈ 0.642 µM) throughout.
`OC(Cn1cncn1)(Cn1cncn1)c1ccc(F)cc1F` [FLUCONAZOLE]: the MIC (commonly the lowest concentration that inhibits growth of the organism) in the test with Candida albicans is 0.25 µg/mL (≈ 0.816 µM).
For the compound `COc1ccc(-n2cc(C(=O)c3ccccc3)c(-c3ccc([N+](=O)[O-])s3)n2)cc1`, the MIC with Staphylococcus aureus, with Escherichia coli, in the test with Pseudomonas aeruginosa, in the test on Bacillus subtilis and in the test on Candida albicans was 0.25 µg/mL (≈ 0.617 µM) throughout.
In the case of `Cc1ccc(C(=O)c2cn(-c3ccc(C)cc3)nc2-c2ccc([N+](=O)[O-])s2)cc1`, the MIC in the test with Staphylococcus aureus, in the test on Escherichia coli, against Pseudomonas aeruginosa, with Bacillus subtilis and in the test with Candida albicans was 0.125 µg/mL (≈ 0.31 µM) in each case.
For the compound `Cc1ccc(-n2cc(C(=O)c3ccc(Cl)cc3)c(-c3ccc([N+](=O)[O-])s3)n2)cc1`, the minimum inhibitory concentration (MIC) in the test on Staphylococcus aureus, in the test on Escherichia coli, against Pseudomonas aeruginosa, in the test with Bacillus subtilis and in the test with Candida albicans was 0.125 µg/mL (≈ 0.295 µM) in each case.
With `O=C(c1ccccc1)c1cn(-c2ccccc2)nc1-c1ccc([N+](=O)[O-])s1`, the minimal inhibitory concentration (MIC) with Staphylococcus aureus, against Escherichia coli, against Pseudomonas aeruginosa, against Bacillus subtilis and in the test on Candida albicans was 0.25 µg/mL (≈ 0.666 µM) throughout.
As to `O=C(c1ccc(Cl)cc1)c1cn(-c2ccccc2)nc1-c1ccc([N+](=O)[O-])s1`, the MIC in the test with Staphylococcus aureus, against Escherichia coli, in the test on Pseudomonas aeruginosa, in the test on Bacillus subtilis and in the test on Candida albicans was 0.125 µg/mL (≈ 0.305 µM) each time.
On to `COc1ccc(-n2cc(C(=O)c3ccc(Cl)cc3)c(-c3ccc([N+](=O)[O-])s3)n2)cc1`, for which the MIC in the test on Staphylococcus aureus came to 0.25 µg/mL (≈ 0.568 µM); against Escherichia coli, 0.25 µg/mL (≈ 0.568 µM); against Pseudomonas aeruginosa, 0.25 µg/mL (≈ 0.568 µM); in the test on Bacillus subtilis, 0.25 µg/mL (≈ 0.568 µM); with Candida albicans it was 0.125 µg/mL (≈ 0.284 µM).
Take `NC(=O)N/N=C/c1ccc([N+](=O)[O-])o1` [NITROFURAZONE]: the MIC in the test with Staphylococcus aureus, against Escherichia coli, in the test on Pseudomonas aeruginosa and in the test on Bacillus subtilis was 0.25 µg/mL (≈ 1.26 µM) each time.
Regarding `COc1ccc(C(=O)c2cn(-c3ccccc3)nc2-c2ccc([N+](=O)[O-])s2)cc1`, the MIC in the test with Staphylococcus aureus, with Escherichia coli, against Pseudomonas aeruginosa, against Bacillus subtilis and with Candida albicans was 0.25 µg/mL (≈ 0.617 µM) each time.
